Data as given in ChEMBL document CHEMBL1123981, “Arylpiperazine derivatives as high-affinity 5-HT1A serotonin ligands” (J Med Chem, 1988).

Tests used:
Format in all cases: tissue-based
[1] = target: T1, 5-hydroxytryptamine receptor 1A (Rattus norvegicus) (UniProt P19327); assay: Hill coefficient in rat brain 5-hydroxytryptamine 1A assay
T1 sequence (whole entry): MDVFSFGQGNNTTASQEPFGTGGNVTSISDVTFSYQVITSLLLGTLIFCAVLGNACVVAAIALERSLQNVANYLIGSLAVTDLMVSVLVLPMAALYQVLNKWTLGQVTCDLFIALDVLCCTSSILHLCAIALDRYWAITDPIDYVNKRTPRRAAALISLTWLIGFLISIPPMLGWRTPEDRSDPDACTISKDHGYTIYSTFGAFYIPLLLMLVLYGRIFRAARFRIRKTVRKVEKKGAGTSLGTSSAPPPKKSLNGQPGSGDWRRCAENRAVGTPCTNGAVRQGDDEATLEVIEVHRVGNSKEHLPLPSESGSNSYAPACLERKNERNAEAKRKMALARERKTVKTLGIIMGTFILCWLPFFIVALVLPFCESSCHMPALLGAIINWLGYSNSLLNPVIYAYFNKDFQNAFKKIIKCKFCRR

[2] = target: T2, 5-hydroxytryptamine receptor 1A (Rattus norvegicus, UniProt P19327); assay: Evaluated for binding affinity towards 5-hydroxytryptamine 1A receptor in rat brain
T2 sequence (P19327 whole entry): T1 sequence (whole entry)

[3] = target: T2, 5-hydroxytryptamine receptor 1A; assay: Binding affinity towards 5-hydroxytryptamine 1A receptor in rat brain
Method in brief: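 Rat hippocampal membranes (male Sprague-Dawley, ca. 220 g), homogenized in 50 mM Tris-HCl/0.5 mM EDTA/10 mM MgSO4, washed, preincubated 15 min at 37 °C; 0.1 nM [3H]8-OH-DPAT with 4 mg wet tissue in Tris pH 7.7 with pargyline, ascorbate; eleven competitor concentrations; 37 °C 20 min; nonspecific with 1 μM 8-OH-DPAT; filtration, scintillation counting; Ki by Cheng–Prusoff.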

SMILES	Hill coefficient [1]	Ki [2] [nM]	Ki [3] [nM]
CC1(C)CC(=O)N(CCCCN2CCN(c3ncccn3)CC2)C(=O)C1	1	–	–
c1ccc(N2CCNCC2)cc1 [PHENYLPIPERAZINE]	0.95	380	–
O=C1c2ccccc2C(=O)N1CCCCN1CCN(c2ncccn2)CC1	1.03	36	–
O=C1c2ccccc2C(=O)N1CCCCN1CCN(c2cccc3ccccc23)CC1	1.16	1	–
COc1ccc(Cl)cc1N1CCNCC1	0.97	870	–
COc1ccccc1N1CCN(CCCCNC(=O)c2ccccc2)CC1	0.88	2	–
O=C1c2ccccc2C(=O)N1CCCN1CCN(c2ccccc2)CC1	0.99	200	–
CC(=O)NCCCCN1CCN(c2ccccc2)CC1	0.99	250	–
O=C1c2ccccc2C(=O)N1CCN1CCN(c2ccccc2)CC1	–	> 10000	–
O=C1c2ccccc2C(=O)N1CCCCCN1CCN(c2ccccc2)CC1	0.91	8.5	–
O=C(NCCCCN1CCN(c2ccccc2)CC1)c1ccccc1	0.82	–	11
O=C(NCCCCN1CCN(c2ncccn2)CC1)c1ccccc1	0.79	60	–
COc1ccccc1N1CCNCC1	0.88	68	–
NCCCCN1CCN(c2ccccc2)CC1	–	> 6000	–
c1ccc2c(N3CCNCC3)cccc2c1	0.85	11	–
c1cnc(N2CCNCC2)nc1 [2-PIPERAZIN-1-YL-PYRIMIDINE]	0.95	1410	–
O=C1c2ccccc2C(=O)N1CCCCN1CCN(c2ccccc2)CC1	0.99	10	–
c1ccc2cc(N3CCNCC3)ccc2c1	1.02	2900	–
Clc1cccc(N2CCNCC2)c1 [CHLOROPHENYLPIPERAZINE]	0.91	130	–
FC(F)(F)c1cccc(N2CCNCC2)c1	0.97	175	–
c1ccc(C2CCNCC2)cc1	0.97	1520	–
